# According to ChEMBL document CHEMBL1156295, “In vitro and in vivo photocytotoxicity of boron dipyrromethene derivatives for photodynamic therapy” (J Med Chem, 2010):
# Active and inactive are the calls of the source. The rule behind the calls is not given here.
# How the values were obtained:
# [1] = tested on: HSC-2; assay: Induction of apoptosis in human HSC2 cells irradiated with 4.1 J/cm^2 broad spectrum light assessed as apoptotic cells at 0.5 uM after 24 hrs of irradiation by annexin V-FITC staining; assay type: functional
# Method in brief: (§1)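 HSC-2 cells at 50% confluency in dishes, treated 2 h, then irradiated (4.1 J/cm2 broad spectrum) or kept dark. At intervals, floating and trypsinized cells pooled, washed in cold PBS, resuspended at 1 × 10^6 cells/mL in binding buffer. Stained 15 min in the dark at room temperature with annexin V-FITC and propidium iodide. 1 × 10^4 cells read by flow cytometry (FL1, FL3).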
# [2] = tested on: HSC-2; assay: Cell cycle arrest in human HSC2 cells irradiated with 4.1 J/cm^2 broad spectrum light assessed as accumulation at G1 phase at 0.25 uM after 12 hrs by flow cytometry relative to control; assay type: functional
# Method in brief: (§2)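 HSC-2 cells given compound for 2 h, then irradiated with broad-spectrum light (or kept dark). Floating plus trypsinized adherent cells collected at set times after irradiation. Fixed in 70% ice-cold ethanol overnight at 4 °C, then stained 30 min with 20 μg/mL RNase A and 1 μM SYTOX Green. 1 × 10^4 cells read by flow cytometry (488 nm laser, FL1 530/30).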
# [3] = Cellular uptake in human HSC2 cells assessed as intracellular localization in to cytoplasmic membrane at 100 nM by spinning disk confocal microscopy; assay type: ADME, cell-based; settings: hsc-2, 0.1 µM
# Method in brief: (§3)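 HSC-2 cells grown on glass coverslips, co-incubated at room temperature for 15–30 min with compound plus probe: ER-Tracker 100 nM, LysoTracker 500 nM or Rh123 100 nM. Rinsed in PBS. XY sections at 0.2 μm imaged; excitation 330–385 nm for ER/Lyso probes, 460–490 nm for Rh123, 520–550 nm for photosensitizer.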
# [4] = tested on: HSC-2; assay: Induction of apoptosis in human HSC2 cells irradiated with 4.1 J/cm^2 broad spectrum light assessed as viable cells at 0.5 uM after 12 hrs of irradiation by annexin V-FITC staining; assay type: functional; settings: HSC-2, light or radiation study, read-out: Activity; method in brief: as §1
# [5] = tested on: HL-60; assay: Phototoxicity against human HL60 cells irradiated with 4.1 J/cm^2 broad spectrum light treated 2 hrs before irradiation measured after 24 hrs by MTT assay; assay type: functional, cell-based; settings: HL-60, light or radiation study
# Method in brief: (§4)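 HL60 at 15000 cells/well; HSC-2 and HK1 at 3000 cells/well, adhered overnight; phenol-red-free medium with 10% FBS. Compound tested at 0.001–100.0 μM from DMSO stock; controls 0.01% DMSO. After 2 h, irradiated with broad-spectrum light at 6.8 mW/cm2, or dark. After 24 h, MTT 4 h at 37 °C, formazan in DMSO, A570. Three determinations, mean ± SD.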
# [6] = tested on: HSC-2; assay: Induction of apoptosis in human HSC2 cells irradiated with 4.1 J/cm^2 broad spectrum light assessed as viable cells at 0.5 uM after 24 hrs of irradiation by annexin V-FITC staining; assay type: functional; settings: HSC-2, light or radiation study, read-out: Activity; method in brief: as §1
# [7] = Cellular uptake in human HSC2 cells assessed as intracellular localization in to mitochondria labeled with rhodamine 123 dye at 100 nM by spinning disk confocal microscopy; assay type: ADME; settings: hsc-2, 0.1 µM; method in brief: as §3
# [8] = organism: Gallus gallus; assay: Antiangiogenic activity against chicken chorioallantoic membrane irradiated with 20 to 40 J/cm^2 assessed as induction of vascular occlusion at 3.5 to 7 nmol/embryo; assay type: functional, tissue-based
# Method in brief: (§5)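 Fertilized chicken eggs incubated at 37 °C, 65% humidity. On EDD-9, single iv bolus into the main CAM vessel in cremophor EL 5%, EtOH 5% in saline. One minute later, a 0.02 cm2 site with 5–100 μm vessels irradiated at 510–560 nm, 40 mW/cm2 (or left dark). After 24 h, FITC-dextran/Indian ink angiography and damage scoring per Lange et al.; at least 10 embryos, mean ± SEM.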
# [9] = tested on: HSC-2; assay: Cell cycle arrest in human HSC2 cells irradiated with 4.1 J/cm^2 broad spectrum light assessed as accumulation at G1 phase at 0.25 uM after 6 hrs by flow cytometry relative to control; assay type: functional; method in brief: as §2
# [10] = organism: Gallus gallus; assay: Antiangiogenic activity against chicken chorioallantoic membrane in dark assessed as induction of vascular occlusion at 3.5 to 7 nmol/embryo; assay type: functional, tissue-based; method in brief: as §5
# [11] = tested on: HSC-2; assay: Cytotoxicity against human HSC2 cells after 24 hrs by MTT assay; assay type: functional, cell-based; settings: HSC-2, 24 h; method in brief: as §4
# [12] = tested on: HSC-2; assay: Induction of apoptosis in human HSC2 cells irradiated with 4.1 J/cm^2 broad spectrum light assessed as apoptotic cells at 0.5 uM after 4 hrs of irradiation by annexin V-FITC staining; assay type: functional; method in brief: as §1
smiles,measurement,setting,value
CC1=C(I)C(C)=[N+]2C1=C(CCC(=O)O)c1c(C)c(I)c(C)n1[B-]2(F)F,Activity,[1],89.9%
same,Activity,[2],44.1%
same,Activity,[3],Not Active
same,viability at 0.5 µM,[4],79.3%
same,IC50,[5],45 nM
same,viability at 0.5 µM,[6],10.1%
same,Drug uptake,[7],Active
same,Activity,[8],Active
same,Activity,[9],26.4%
same,Activity,[10],inactive
same,IC50,[11],> 100000 nM
same,Activity,[12],8.7%
